Experimental findings from ChEMBL document CHEMBL4665728, “Synthesis and evaluation of 1,2,4-oxadiazole derivatives as potential anti-inflammatory agents by inhibiting NF-κB signaling pathway in LPS-stimulated RAW 264.7 cells” (Bioorg Med Chem Lett, 2020) are described below.

Data set [1] in a line: Cytotoxicity against mouse RAW 264.7 assessed as cell viability at 20 uM incubated for 24 hrs by MTT assay (reference value: 100%). The data set is classed as cell-based, RAW264.7. The settings on record: RAW 264.7 cells, read-out: Activity. The method, boiled down:
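MTT viability of RAW264.7 cells at 20 µM, expressed as percent of DMSO vehicle control (100%); above 75% viability counted as non-toxic; doxorubicin used as control drug.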
In general terms: Formazan colour is commonly taken as a measure of viable cells.

Data set [2] deals with RAW264.7. Description: Antiinflammatory activity against mouse RAW264.7 cells assessed as inhibition of LPS-stimulated NO production at 20 uM relative to control. The data set is classed as functional. More on the design: scale not given: the % may be the effect or the level left. The method, boiled down: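 NO production by RAW264.7 cells stimulated with LPS; inhibitory ratio expressed relative to the LPS-treated group.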

In data set [3] the test system is RAW264.7. Description: Antiinflammatory activity against mouse RAW264.7 cells assessed as inhibition of LPS-stimulated iNOS protein expression at 3 to 6 uM preincubated followed by LPS addition by Western blot analysis. The data set is classed as functional, cell-based. As to conditions: dose microM 3-6. The method, boiled down:
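iNOS protein in LPS-stimulated RAW264.7 cells detected by Western blotting; mean ± SD, n = 3.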
For orientation: Immunoblotting shows a protein as a band on a membrane.

Data set [4] concerns RAW264.7. Description: Antiinflammatory activity against mouse RAW264.7 cells assessed as reduction in LPS-induced TNFalpha mRNA expression at 3 to 6 uM incubated for 24 hrs by qRT-PCR analysis. The data set is classed as functional, cell-based. As to conditions: dose microM 3-6, time 24.0 hrs. The method, boiled down: (§1)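 Cells co-treated with compound at several concentrations plus LPS (1 µg/mL) for 24 h; IL-6, IL-1β and TNFα mRNA by qRT-PCR, expressed as ratio to reference gene; mean ± SD, n = 3.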
On the technique in general: Quantitative PCR measures a nucleic acid by following its amplification.

Data set [5] concerns RAW264.7. Nature of the data set: Antiinflammatory activity against mouse RAW264.7 cells assessed as reduction in LPS-induced IL1beta mRNA expression at 3 to 6 uM incubated for 24 hrs by qRT-PCR analysis. Type of data set: functional, cell-based. The settings on record: dose microM 3-6, time 24.0 hrs. The method, boiled down: as §1
In data set [6] the test system is RAW264.7. Nature of the data set: Antiinflammatory activity against mouse RAW264.7 cells assessed as reduction in LPS-induced IL6 mRNA expression at 3 to 6 uM incubated for 24 hrs by qRT-PCR analysis. The data set is classed as functional, cell-based. As to conditions: dose microM 3-6, time 24.0 hrs. The method, boiled down:
as §1

Data set [7] concerns RAW264.7. Description: Antiinflammatory activity against mouse RAW264.7 cells assessed as degradation in LPS-induced IkappaBalpha phosphorylation at 3 to 6 uM incubated for 45 mins by Western blot analysis. The settings on record: dose microM 3-6, time 45.0 min. Type of data set: functional, cell-based. The method, boiled down:
(§2)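 RAW264.7 cells treated with a range of concentrations for 45 min; phospho-p65, p65, IκBα and β-actin detected by Western blot; three independent experiments.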

Data set [8] deals with RAW264.7. Nature of the data set: Antiinflammatory activity against mouse RAW264.7 cells assessed as reduction in LPS-induced IkappaBalpha phosphorylation at 3 to 6 uM incubated for 45 mins by Western blot analysis. Type of data set: functional, cell-based. The settings on record: dose microM 3-6, time 45.0 min. The gist of the method: as §2
For data set [9], the system named is RAW264.7. Description: Antiinflammatory activity against mouse RAW264.7 cells assessed as reduction in LPS-induced p65 phosphorylation at 3 to 6 uM incubated for 45 mins by Western blot analysis. The data set is classed as functional, cell-based. The settings on record: dose microM 3-6, time 45.0 min. The method, boiled down: as §2
Data set [10] relates to RAW264.7. Nature of the data set: Antiinflammatory activity against mouse RAW264.7 cells assessed as inhibition of LPS-stimulated nuclear translocation of p65 at 20 uM preincubated for 1 hr followed by LPS addition and measured after 24 hrs by fluorescence microscopic method. The data set is classed as functional, cell-based. The gist of the method: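 RAW264.7 cells pretreated 1 h, then stimulated with LPS (1 µg/mL) or vehicle for 24 h; p65 immunostained and localisation viewed in overlaid fluorescence images; three individual experiments.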

Data set [11] concerns RAW264.7. Description: Cytotoxicity against mouse RAW 264.7 assessed as reduction in cell viability up to 100 uM incubated for 24 hrs by MTT assay. Type of data set: cell-based. As to conditions: raw264.7, 24 h. The gist of the method:
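MTT viability of RAW264.7 cells across 0 to 100 µM, compared with vehicle control.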

Data set [12] relates to RAW264.7. Nature of the data set: Antiinflammatory activity against mouse RAW264.7 cells assessed as inhibition of LPS-stimulated NO production. Type of data set: functional, cell-based. The method, boiled down:
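IC50 for inhibition of NO release by LPS-stimulated RAW264.7 macrophages; IC50 taken as the mean of three independent experiments.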

The test system of data set [13] is RAW264.7. Nature of the data set: Antiinflammatory activity against mouse RAW264.7 cells assessed as inhibition of TNFalpha-stimulated NF-kappaB activation by luciferase assay. Type of data set: functional, cell-based.

Calls of active or inactive are those of the source. The rule behind the calls is not given here.

As for `Oc1ccc(-c2nc(-c3ccc4[nH]ccc4c3)no2)cc1`, the viability at 24 h, 20 µM in data set [1] stood at 36.5%.
On to `c1ccc(-c2nc(-c3cccc4ccccc34)no2)cc1`, for which, in the data set with RAW264.7 [2], the Activity came to 59.89%. Further, the viability at 24 h, 20 µM in data set [1] was 90.4%.
The corresponding values for `COc1cccc(-c2nc(-c3ccc4[nH]ccc4c3)no2)c1` are 53.94% and 88.1%.
The corresponding values for `c1ccc(-c2nc(C3CCCC3)no2)cc1` are 34.28% and 85.4%.
For `c1ccc(Cc2noc(-c3ccccc3)n2)cc1`, the Activity in the data set on RAW264.7 [2] is 39.33%. Also, the viability at 24 h, 20 µM in data set [1] is 89.6%.
Consider `c1ccc(-c2nc(-c3ccc4cc[nH]c4c3)no2)cc1`, for which the viability at 24 h, 20 µM in data set [1] was determined as 31%.
On the same count and under the same terms, next, `Fc1cccc(-c2nc(-c3ccc4[nH]ccc4c3)no2)c1`: 17.2%.
On the same count and under the same terms, next, `c1ccc(-c2noc(-c3ccccc3)n2)cc1`: 42.1%; `COc1ccc(-c2nc(-c3ccc4[nH]ccc4c3)no2)cc1`: 41.3%; `C#Cc1ccc(-c2nc(-c3ccc4[nH]ccc4c3)no2)cc1`: 23.6%.
Usually IC50 stands for the concentration at which inhibition is half-maximal. `c1coc(-c2nc(-c3ccc4[nH]ccc4c3)no2)c1`: the result with RAW264.7 [3], in the data set on RAW264.7 [9] and with RAW264.7 [10] was Active. The Activity entry was “Dose-dependent effect” with RAW264.7 [4]; “Dose-dependent effect” with RAW264.7 [5]; “Dose-dependent effect” in the data set on RAW264.7 [6]; “Dose-dependent effect” in the data set with RAW264.7 [7]; “Dose-dependent effect” in the data set on RAW264.7 [8]; “Non-Toxic” in the data set with RAW264.7 [11]. For the same molecule, the Activity in the data set on RAW264.7 [2] stood at 86.6%. For the same molecule, the 50% inhibitory concentration (IC50) in the data set on RAW264.7 [12] was determined as 12.8 µM; with RAW264.7 [13], 1.35 µM. Besides, the viability at 24 h, 20 µM in [1] came to 99%.
With `c1ccc(-c2nc(-c3c[nH]c4ccccc34)no2)cc1`, in [1], the viability at 24 h, 20 µM came to 11.6%.
On to `c1ccc(-c2nc(Cc3cccs3)no2)cc1`, for which the Activity in the data set with RAW264.7 [2] worked out at 48.24%. Besides, the viability at 24 h, 20 µM in data set [1] was determined as 85.2%.
As to `c1ccc(-c2nc(-c3cccc4[nH]ccc34)no2)cc1`, the IC50 in the data set on RAW264.7 [12] amounted to 27 µM; in the data set on RAW264.7 [13], 13.8 µM. Further, in the data set on RAW264.7 [2], the Activity is 45.71%. Also, the viability at 24 h, 20 µM in [1] was found to be 64.3%.
As to `c1ccc(-c2nc(-c3ccc4ccccc4c3)no2)cc1`, the Activity in the data set on RAW264.7 [2] was 63.58%. In data set [1], the viability at 24 h, 20 µM was found to be 86.2%.
As to `Fc1ccccc1-c1nc(-c2ccc3[nH]ccc3c2)no1`, the viability at 24 h, 20 µM in [1] was 26.4%.
Turning to `c1cc2cc(-c3noc(C4CCOCC4)n3)ccc2[nH]1`, in the data set with RAW264.7 [2], the Activity is listed as 2.75%. Moreover, the viability at 24 h, 20 µM in data set [1] came to 95.7%.
The corresponding values for `c1ccc(-c2nc(-c3ccncc3)no2)cc1` are 43.13% and 89%.
Turning to `Fc1ccc(-c2nc(-c3ccc4[nH]ccc4c3)no2)cc1`, the viability at 24 h, 20 µM in data set [1] was 16.8%.
Turning to `C[C@@H]1C[C@H]2[C@@H]3CCC4=CC(=O)C=C[C@]4(C)[C@@]3(F)[C@@H](O)C[C@]2(C)[C@@]1(O)C(=O)CO` [DEXAMETHASONE], the IC50 in the data set with RAW264.7 [12] is 4.16 µM.
Consider `c1ccc(-c2nc(Cc3cccc4ccccc34)no2)cc1`, for which the Activity with RAW264.7 [2] came to 41.64%. Also, the viability at 24 h, 20 µM in data set [1] was 92.8%.
The corresponding values for `c1ccc(-c2nc(-c3ccc4[nH]ccc4c3)no2)cc1` are 46.76% and 79.4%.
Turning to `C1=CCC(c2nc(-c3ccc4[nH]ccc4c3)no2)C1`, the viability at 24 h, 20 µM in [1] amounted to 24.3%.
Take `c1cc2cc(-c3noc(C4CCCCC4)n3)ccc2[nH]1`: the viability at 24 h, 20 µM in data set [1] turned out to be 68.8%.
On to `COc1ccccc1-c1nc(-c2ccc3[nH]ccc3c2)no1`, for which the viability at 24 h, 20 µM in [1] is 45%.
Still for that read-out and setting: next, `C(=C\c1noc(-c2ccccc2)n1)/c1ccccc1`: 28.2%.
On the same count and under the same terms, next, `Cc1ccc(-c2nc(-c3ccc4[nH]ccc4c3)no2)cc1`: 51.2%; `c1ccc(-c2nc(-c3cnccn3)no2)cc1`: 46.2%.
Turning to `Cc1ccccc1-c1nc(-c2ccc3[nH]ccc3c2)no1`, in the data set with RAW264.7 [2], the Activity is given as 47.22%. Moreover, in data set [1], the viability at 24 h, 20 µM came out at 85.3%.
For the molecule `CC(C)C[C@H](NC(=O)[C@H](Cc1ccccc1)NC(=O)c1cnccn1)B(O)O` [BORTEZOMIB], the half-maximal inhibitory concentration (IC50) with RAW264.7 [13] is 0.03 µM.
As to `c1cc2cc(-c3noc(C4CCC4)n3)ccc2[nH]1`, the Activity in the data set with RAW264.7 [2] came to 57.58%. The viability at 24 h, 20 µM in data set [1] was determined as 85.4%.
As for `CSc1ccc(-c2nc(-c3ccc4[nH]ccc4c3)no2)cc1`, the viability at 24 h, 20 µM in [1] was 22.8%.
